Measured values taken from ChEMBL document CHEMBL5712913, “Discovery of novel ATAD2 bromodomain inhibitors that trigger apoptosis and autophagy in breast cells by structure-based virtual screening” (J Enzyme Inhib Med Chem, 2020).
Calls of active or inactive are those of the source. The rule behind the calls is not given here.

Experiments:
MDA-MB-231 [1] = assay: Induction of apoptosis in human MDA-MB-231 cells assessed as reduction of cleavage of caspase 3 after 24 hrs by Western blot assay; assay type: functional, cell-based; conditions: dose 1.25-5 µM
Procedure, shortened: (§1)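 MDA-MB-231 cells (DMEM, 10% FBS, 5% CO2) exposed to 1.25, 2.5 or 5 μM for 24 h. Adherent and floating cells lysed in Hepes 50 mM pH 7.4/1% Triton X-100 buffer with phosphatase and protease inhibitors. Equal protein run on 10–15% SDS-PAGE, transferred to PVDF, detected by HRP/ECL. Bands normalised to β-actin, compared with DMSO control by unpaired t-test.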

MDA-MB-231 [2] = assay: Induction of apoptosis in human MDA-MB-231 cells assessed as necrotic cells at 2.5 microM after 24 hrs by Annexin-V/PI staining based flow cytometry (Rvb= 1.22%); assay type: functional
MDA-MB-231 [3] = assay: Inhibition of ATAD2 in human MDA-MB-231 cells by measuring reduction in color intensity at 2.5 uM by immuno chemistry analysis; assay type: functional, cell-based
Procedure, shortened: (§2)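 MDA-MB-231 cells treated at 2.5 µM. Anti-ATAD2 or anti-p-cMyc primary (1:200 in PBS/1% BSA) applied overnight at 4 °C, then fluorescent secondary antibody 1 h at room temperature. Nuclei counterstained with DAPI, green signal imaged.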

MDA-MB-231 [4] = assay: Induction of autophagy in human MDA-MB-231 cells assessed as increase of LC3-II expression after 24 hrs by Western blot assay; assay type: functional, cell-based; conditions: dose 1.25-5 µM
MDA-MB-231 [5] = assay: Induction of autophagy in human MDA-MB-231 cells assessed as downregulation of mTOR at ser2448 residue expression at 1.25 to 5 uM for 24 hrs by Western blot assay; assay type: functional, cell-based; conditions: dose 1.25-5 µM
Procedure, shortened: (§3)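 MDA-MB-231 cells treated with 1.25, 2.5 or 5 µM for 24 h. Lysates made in Hepes pH 7.4/Triton X-100 buffer with protease and phosphatase inhibitors, then run on SDS-PAGE, blotted to PVDF and detected by HRP/ECL. p-PI3K and p-mTOR Ser2448 bands normalised to β-actin.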

MDA-MB-231 [6] = assay: Induction of apoptosis in human MDA-MB-231 cells assessed as late apoptotic cells at 2.5 microM after 24 hrs by Annexin-V/PI staining based flow cytometry (Rvb= 2.46%); assay type: functional
MDA-MB-231 [7] = assay: Induction of apoptosis in human MDA-MB-231 cells assessed as early apoptotic cells at 5 microM after 24 hrs by Annexin-V/PI staining based flow cytometry (Rvb= 3.14 %); assay type: functional
MDA-MB-231 [8] = assay: Inhibition of ATAD2 in human MDA-MB-231 cells by measuring c-myc protein level at 1.25 to 5 uM for 24 hrs by Western blot analysis; assay type: functional, cell-based; conditions: dose 1.25-5 µM
Procedure, shortened: (§4)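 MDA-MB-231 cells treated with 1.25, 2.5 and 5.0 µM for 24 h. Lysates separated on 10–15% SDS-PAGE and blotted to PVDF. c-Myc and p-cMyc detected with HRP/ECL, with β-actin as loading control.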

MDA-MB-231 [9] = assay: Induction of apoptosis in human MDA-MB-231 cells assessed as necrotic cells at 1.25 microM after 24 hrs by Annexin-V/PI staining based flow cytometry (Rvb= 1.22%); assay type: functional
MDA-MB-231 [10] = assay: Induction of apoptosis in human MDA-MB-231 cells assessed as viable cells at 2.5 microM after 24 hrs by Annexin-V/PI staining based flow cytometry (Rvb= 93.17 %); assay type: functional; conditions: read-out: Activity
MDA-MB-231 [11] = assay: Induction of apoptosis in human MDA-MB-231 cells assessed as late apoptotic cells at 5 microM after 24 hrs by Annexin-V/PI staining based flow cytometry (Rvb= 2.46%); assay type: functional
MDA-MB-231 [12] = assay: Inhibition of ATAD2 in human MDA-MB-231 cells by measuring c-myc phosphorylation at 1.25 to 5 uM for 24 hrs by Western blot analysis; assay type: functional, cell-based; conditions: dose 1.25-5 µM; procedure, shortened: as §4
MDA-MB-231 [13] = assay: Induction of autophagy in human MDA-MB-231 cells assessed as degradation of SQSTM1/p62 after 24 hrs by Western blot assay; assay type: functional, cell-based; conditions: dose 1.25-5 µM
MDA-MB-231 [14] = assay: Induction of apoptosis in human MDA-MB-231 cells assessed as late apoptotic cells at 1.25 microM after 24 hrs by Annexin-V/PI staining based flow cytometry (Rvb= 2.46%); assay type: functional
MDA-MB-231 [15] = assay: Induction of autophagy in human MDA-MB-231 cells assessed as downregulation of PI3K expression at 1.25 to 5 uM for 24 hrs by Western blot assay; assay type: functional, cell-based; conditions: dose 1.25-5 µM; procedure, shortened: as §3
MDA-MB-231 [16] = assay: Induction of apoptosis in human MDA-MB-231 cells assessed as necrotic cells at 5 microM after 24 hrs by Annexin-V/PI staining based flow cytometry (Rvb= 1.22%); assay type: functional
MDA-MB-231 [17] = assay: Induction of autophagy in human MDA-MB-231 cells assessed as downregulation of AKT expression at 1.25 to 5 uM for 24 hrs by Western blot assay; assay type: functional, cell-based; conditions: dose 1.25-5 µM
MDA-MB-231 [18] = assay: Induction of apoptosis in human MDA-MB-231 cells assessed as reduction of Bcl-2 expression after 24 hrs by Western blot assay; assay type: functional, cell-based; conditions: dose 1.25-5 µM; procedure, shortened: as §1
MDA-MB-231 [19] = assay: Induction of autophagy in human MDA-MB-231 cells assessed as increase of p-ULK1 expression after 24 hrs by Western blot assay; assay type: functional, cell-based; conditions: dose 1.25-5 µM
MDA-MB-231 [20] = assay: Induction of autophagy in human MDA-MB-231 cells assessed as increase of beclin 1 expression after 24 hrs by Western blot assay; assay type: functional, cell-based; conditions: dose 1.25-5 µM
MDA-MB-231 [21] = assay: Induction of apoptosis in human MDA-MB-231 cells assessed as early apoptotic cells at 1.25 microM after 24 hrs by Annexin-V/PI staining based flow cytometry (Rvb= 3.14 %); assay type: functional
MDA-MB-231 [22] = assay: Induction of autophagy in human MDA-MB-231 cells assessed as aggregation of LC3 puncta after 24 hrs by immunofluorescence analysis; assay type: functional, cell-based
Procedure, shortened: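 MDA-MB-231 cells transfected with GFP/mRFP-LC3, then exposed to 2.5 µM for 24 h. LC3 puncta and autophagy ratio scored under a fluorescence microscope.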

MDA-MB-231 [23] = assay: Induction of apoptosis in human MDA-MB-231 cells assessed as viable cells at 5 microM after 24 hrs by Annexin-V/PI staining based flow cytometry (Rvb= 93.17 %); assay type: functional; conditions: read-out: Activity
MDA-MB-231 [24] = assay: Induction of autophagy in human MDA-MB-231 cells assessed as downregulation of mTOR expression at 1.25 to 5 uM for 24 hrs by Western blot assay; assay type: functional, cell-based; conditions: dose 1.25-5 µM; procedure, shortened: as §3
MDA-MB-231 [25] = assay: Induction of apoptosis in human MDA-MB-231 cells assessed as increase of Bax expression after 24 hrs by Western blot assay; assay type: functional, cell-based; conditions: dose 1.25-5 µM; procedure, shortened: as §1
MDA-MB-231 [26] = assay: Inhibition of ATAD2 in human MDA-MB-231 cells assessed as downregulation of c-myc phosphorylation at 2.5 uM by immuno chemistry analysis; assay type: cell-based; procedure, shortened: as §2
MDA-MB-231 [27] = assay: Induction of apoptosis in human MDA-MB-231 cells assessed as reduction of cleavage of caspase 8 after 24 hrs by Western blot assay; assay type: functional, cell-based; conditions: dose 1.25-5 µM; procedure, shortened: as §1
MDA-MB-231 [28] = assay: Induction of autophagy in human MDA-MB-231 cells assessed as increase of ULK1 expression after 24 hrs by Western blot assay; assay type: functional, cell-based; conditions: dose 1.25-5 µM
MDA-MB-231 [29] = assay: Induction of apoptosis in human MDA-MB-231 cells assessed as early apoptotic cells at 2.5 microM after 24 hrs by Annexin-V/PI staining based flow cytometry (Rvb= 3.14 %); assay type: functional
[30] = target: T1, ATPase family AAA domain-containing protein 2 (Homo sapiens, UniProt Q6PL18); assay: Inhibitory activity against ATAD2 (unknown origin) at bromodomain incubated for 180 min by Tr-FRET assay
T1 sequence (Q6PL18 whole entry): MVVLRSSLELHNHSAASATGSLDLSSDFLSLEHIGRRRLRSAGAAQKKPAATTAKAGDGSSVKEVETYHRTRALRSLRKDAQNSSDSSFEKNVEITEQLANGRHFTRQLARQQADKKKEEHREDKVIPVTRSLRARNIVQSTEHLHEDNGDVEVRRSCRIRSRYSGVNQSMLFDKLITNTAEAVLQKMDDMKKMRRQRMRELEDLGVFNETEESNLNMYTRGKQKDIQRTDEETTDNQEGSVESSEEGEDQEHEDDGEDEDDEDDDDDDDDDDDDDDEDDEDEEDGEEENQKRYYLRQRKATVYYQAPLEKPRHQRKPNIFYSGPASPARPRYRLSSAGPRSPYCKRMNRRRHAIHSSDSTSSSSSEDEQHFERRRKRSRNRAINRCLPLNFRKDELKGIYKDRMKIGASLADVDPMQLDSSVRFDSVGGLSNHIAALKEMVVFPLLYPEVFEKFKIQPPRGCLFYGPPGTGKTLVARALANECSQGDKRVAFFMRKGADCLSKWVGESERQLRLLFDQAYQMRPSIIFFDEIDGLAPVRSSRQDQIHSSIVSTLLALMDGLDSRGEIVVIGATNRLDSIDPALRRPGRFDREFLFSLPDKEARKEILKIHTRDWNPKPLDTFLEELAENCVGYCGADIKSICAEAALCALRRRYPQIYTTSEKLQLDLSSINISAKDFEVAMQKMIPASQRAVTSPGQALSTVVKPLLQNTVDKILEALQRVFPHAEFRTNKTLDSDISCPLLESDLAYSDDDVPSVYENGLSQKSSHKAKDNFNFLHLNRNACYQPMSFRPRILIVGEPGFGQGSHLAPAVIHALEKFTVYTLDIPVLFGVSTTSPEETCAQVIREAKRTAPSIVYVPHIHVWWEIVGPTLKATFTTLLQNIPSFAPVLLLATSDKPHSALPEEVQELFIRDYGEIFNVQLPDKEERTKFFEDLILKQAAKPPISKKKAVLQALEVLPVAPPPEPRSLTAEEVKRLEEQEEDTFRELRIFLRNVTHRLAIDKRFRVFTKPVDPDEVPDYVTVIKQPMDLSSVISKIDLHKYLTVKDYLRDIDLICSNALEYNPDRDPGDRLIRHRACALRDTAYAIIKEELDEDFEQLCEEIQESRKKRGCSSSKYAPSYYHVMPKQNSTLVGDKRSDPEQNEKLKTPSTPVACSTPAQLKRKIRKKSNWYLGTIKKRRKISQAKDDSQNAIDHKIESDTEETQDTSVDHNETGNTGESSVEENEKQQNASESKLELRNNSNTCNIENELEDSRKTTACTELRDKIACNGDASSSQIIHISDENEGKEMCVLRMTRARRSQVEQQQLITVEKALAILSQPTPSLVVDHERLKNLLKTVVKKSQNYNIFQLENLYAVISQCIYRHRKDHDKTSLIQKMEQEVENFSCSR
Procedure, shortened: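 Recombinant ATAD2 bromodomain and BET ligand read by TR-FRET. Compounds diluted in DMSO, then 20-fold in 5% DMSO in reaction buffer; 2 µl added per 20 µl reaction. Incubated 180 min, then acceptor/donor fluorescence ratio read. Each concentration run in duplicate.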

For `CC1=C(C#N)c2nc(N)c(C#N)c(C)c2/C1=C\c1ccc(-c2cc(C(=O)O)ccc2Cl)o1`, the Activity (MDA-MB-231 [1]) was “Active”, the Activity (MDA-MB-231 [2]) was 3.67% and the Activity (MDA-MB-231 [3]) was “Active”. The Activity (MDA-MB-231 [4]) was “Active”, the Activity (MDA-MB-231 [5]) was “Active” and the Activity (MDA-MB-231 [6]) was 3.92%. The Activity (MDA-MB-231 [7]) was 23.86%, the Activity (MDA-MB-231 [8]) was “Active” and the Activity (MDA-MB-231 [9]) was 1.55%. The viability at 2.5 µM (MDA-MB-231 [10]) was 84.7%, the Activity (MDA-MB-231 [11]) was 10.01% and the Activity (MDA-MB-231 [12]) was “Active”. For the same compound, the Activity (MDA-MB-231 [13]) was “Active”, the Activity (MDA-MB-231 [14]) was 2.89% and the Activity (MDA-MB-231 [15]) was “Active”. The Activity (MDA-MB-231 [16]) was 5.98%, the Activity (MDA-MB-231 [17]) was “Active” and the Activity (MDA-MB-231 [18]) was “Active”. The Activity (MDA-MB-231 [19]) was “Dose-Dependent Effect”, the Activity (MDA-MB-231 [20]) was “Active” and the Activity (MDA-MB-231 [21]) was 5.24%. The Activity (MDA-MB-231 [22]) was “Active”, the viability at 5 µM (MDA-MB-231 [23]) was 60.1% and the Activity (MDA-MB-231 [24]) was “Active”. For the same compound, the Activity (MDA-MB-231 [25]) was “Active”, the inhibition (MDA-MB-231 [26]) was “Active” and the Activity (MDA-MB-231 [27]) was “Active”. The Activity (MDA-MB-231 [28]) was “Dose-Dependent Effect” and the Activity (MDA-MB-231 [29]) was 7.76%.

Work on `COc1cc(Cl)c(C(=O)N[C@H](CN[C@H]2CC[C@@H](N)CC2)Cc2ccc(C#N)cc2)cc1-c1ccc(CN[C@H](C)c2ccc(C)cc2)o1` yielded an IC50 [30] of 242 nM.
